Screening results (PubChem)
PTPN22 inh 2: inhibitors of human LYP (PTPN22) phosphatase; Q9Y2R2; recombinant LYP catalytic domain, DiFMUP fluorescence; inhibition, % at 2 µM; 96,000 tested, 0.21% active; AID 640;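 active = inhibition at 2 µM at or above a set limit, the screen mean plus 3 SD, cut at about 24% in these data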
PTPN22 act: LYP (human) phosphatase activation | 96,000 tested, 0.11% active | AID 697 | Q9Y2R2 | activation, % at 2 µM | recombinant LYP, DiFMUP fluorescence; 0 = plate median, 100 = signal doubled;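 active = activation at 2 µM above a set limit, the mean plus 5 SD, cut at about 37% in these data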
PTK2B oligo ant: blocks oligomerization of human Pyk2 in cells; z-score (the deposit names both 25 µM and 10 µM); Q14289; 99,000 tested, 0.83% active; Q293 cells, Pyk2 FERM NanoBiT luminescence; active compounds read low;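 active = Z-score of -3 or lower, scaled per plate to the spread of control and sample wells; inactive = z-score above -3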;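 note: negative z-score means lost luminescence so less FERM oligomerization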
Rev-RRE block: HIV Rev-RRE protein-RNA interaction inhibition. P05866. Rev peptide-RRE RNA binding, FRET. inhibition, % at 8 µM. 97,000 tested, 0.79% active. AID 704;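 active = inhibition above the screen-wide mean plus 3 SD, cut at about 35% in these data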
Target sequence (P05866 whole entry, looked up): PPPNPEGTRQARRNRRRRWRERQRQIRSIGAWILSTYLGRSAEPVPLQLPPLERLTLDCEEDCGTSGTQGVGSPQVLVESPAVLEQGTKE
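Assay system: Rev peptide and RRE RNA, both fluorescently labelled; times: 5 min preincubation and 15 min binding, 25 °C; detection: FRET, ex 480 nm, em 540 and 671 nm; read-out basis: % inhibition from 671/540 nm acceptor-to-donor ratio, scaled between controls; benchmarks: DMSO low control, neomycin B high control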
Numbers stand for hits; 0 = inactive; - = not tested or not shown; [ ] = dose if it differs, or a comment. Only some compounds are listed: those with a hit (about 1.8% of all), similar ones and a draw of the others.

SMILES	PTPN22 inh 2	PTPN22 act	PTK2B oligo ant	Rev-RRE block
Cc1cccc(NC(=O)c2sc3nc4c(c(-c5cccs5)c3c2N)CN(C)CC4)c1	0	0	0	71
CCOC(=O)c1ccc(N2C(=O)C3C(C2=O)C(C(=O)c2ccc(Cl)cc2)N2CCCC32)cc1 (configuration not stated)	0	0	0	66
Cn1nc(-c2ccccc2)c(C(=O)Nc2ccc(Cl)cc2)c1Cl	0	0	0	0
Cc1ccc(S(=O)(=O)C(C#N)c2nc3ccccc3nc2N2CCCC2)cc1 (configuration not stated)	0	0	0	77
CCOc1ccc(C2C=C(c3ccccc3)Nc3nnnn32)cc1 (configuration not stated)	0	0	0	0
NC(=O)c1ccccc1NC(=O)/C=C/c1cccc(Cl)c1	0	0	-3.2	0
COc1ccc(C(=O)Cn2nnc(-c3ccccc3NC(=O)c3ccco3)n2)cc1	0	0	0	0
O=C(c1ccccc1)N1CCN(c2ncnc3sc4c(c23)CCC4)CC1	0	0	0	0
COc1ccc(S(=O)(=O)N2CCCN(S(=O)(=O)c3ccc(OC)c(C)c3)CC2)cc1C	0	0	0	0
O=C(NC(c1ccccc1)c1c(O)ccc2ccccc12)c1ccccc1Cl (configuration not stated)	0	0	-3.3	0
O=C(COC(=O)CCc1nc2ccccc2s1)Nc1cccc(S(=O)(=O)N2CCOCC2)c1	0	0	0	0
COc1ccc(-c2oc(NC(=O)CSc3nncn3C)c(C#N)c2-c2ccc(OC)cc2)cc1	0	0	-3.8	0
CCOC(=O)C1=C(C)NC2=C(C1c1ccc([N+](=O)[O-])cc1)S(=O)(=O)c1ccccc12 (configuration not stated)	0	0	-3	0
COc1cc(S(=O)(=O)N2CCN(c3ccccc3)CC2)ccc1Cl	0	0	0	0
COC(=O)c1nn(-c2ccccc2)c(-c2ccccc2)c1C(=O)c1ccccc1	0	0	-3.3	0
CCc1nnc(NC(=O)CSc2nnc(-c3ccccc3O)n2-c2ccc(C)cc2C)s1	0	0	-3.8	0
CCc1c(C#N)c(SCCC(=O)Nc2ccc(F)cc2)nc2c1C(=O)CC(C)(C)C2	0	0	-3.2	0
O=c1ccc2cc3c([nH]c4ccc(Br)cc43)oc-2c1O	0	0	0	37
Cc1ccccc1OCC(=O)OC1CCN(C)CC1	0	0	0	0
CN(C)C=Nc1c(Br)cc(Br)c2nonc12	0	0	0	68[fluorescence artefact?]
CCn1c(/C=C2/C(=O)N(C)c3ccccc32)nc2ccccc2c1=O	0	0	0	0
COc1ccc(S(=O)(=O)C(C#N)c2nc3ccccc3nc2N2CCCC(C)C2)cc1 (configuration not stated)	0	0	0	38
CCC(=O)N1CCN(c2ccc(NC(=O)c3cc4ccccc4o3)cc2Cl)CC1	0	0	-3.1	0
CC1CCCCN1C(=O)Cn1cc(/C=C2/C(=O)Nc3ccccc32)c2ccccc21 (configuration not stated)	0	0	-	0
COC(=O)c1cccc(N(C(=O)c2cnccn2)C(C(=O)NC2CCCCC2)c2cn(C)nc2C)c1 (configuration not stated)	0	0	0	0
SMILES	PTPN22 inh 2	PTPN22 act	PTK2B oligo ant	Rev-RRE block
O=C(CCC(=O)OC(C(=O)c1ccccc1)c1ccccc1)Nc1ccccc1 (configuration not stated)	24	0	0	0
O=C(c1ccco1)[C@@H]1[C@@H]2C(=O)N(c3ccc(F)cc3)C(=O)[C@@H]2C2c3ccccc3C=CN21 (some centres not stated)	0	0	-	42
CC(C)NC(=O)c1sc2nc3c(c(-c4cccs4)c2c1N)CN(C)CC3	0	0	0	0
COC(=O)c1ccc(-n2nnnc2SCc2nn[nH]n2)cc1	0	0	0	0
CC(C)N1CC=C2C(C#N)=C(N)C(C#N)(C#N)[C@H](c3ccoc3)[C@H]2C1	0	0	-	107[fluorescence artefact?]
CC(=O)OC(Cn1ccnc1)c1ccccc1 (configuration not stated)	0	0	0	0
COc1cc(/C=C(\C#N)c2nc3c(s2)CCCC3)ccc1O	0	0	-	72
CC(=O)Nc1ccc(NC(=O)c2ccccc2CC[N+](=O)[O-])cc1	42	0	0	0
CN(C)c1ccc(/C=C2\SC(=S)N(Nc3ncc(C(F)(F)F)cc3Cl)C2=O)cc1	0	0	-3.4	138[fluorescence artefact?]
COc1ccc(S(=O)(=O)Nc2ccc(S(=O)(=O)N3CCCCC3)cc2)cc1	25	0	0	0
N=C1/C(=C\c2ccc(SCc3ccco3)o2)C(=O)N=C2SC=NN12	0	0	0	59
CCCC1C(C(=O)OCC)=C(C)NC(C)=C1C(=O)OCC	0	0	-3.1	0
CCN1CCN(c2nc3ccccc3nc2C(C#N)S(=O)(=O)c2ccc(C)cc2)CC1 (configuration not stated)	0	0	0	0
CC(=O)OC1CCC2(C)C(COc3ccc4ccc(=O)oc4c3)C(C)(O)CCC2C1(C)C (configuration not stated)	0	0	-3.3	0
CCOC(=O)c1cc2n(c1/N=C/N(C)C)-c1ccccc1C2=O	0	0	0	135[fluorescence artefact?]
CCn1c(C(=O)NCc2cccnc2)cc2sc(Cl)cc21	0	0	0	0
CCc1ccc(-c2cc(C(F)(F)F)n3nc(C(=O)Nc4cnn(Cc5ccc(C)cc5)c4)cc3n2)s1	0	0	0	0
Cc1c(CCOC(=O)C2C3CC4CC(C3)CC2C4)sc[n+]1CC(=O)c1ccc(Br)cc1 (configuration not stated)	33	0	0	0
Nc1c(C(=O)C2CC2)sc2nc(-c3ccccc3)cc(C(F)(F)F)c12	0	0	0	112[fluorescence artefact?]
CCn1c(SCC(=O)Nc2oc(-c3ccccc3)c(-c3ccccc3)c2C#N)nnc1-c1ccco1	0	0	0	0
CCOCCC(=O)Nc1cc(Cl)ccc1OC	0	0	0	0
COc1cc(/C=C2\SC(c3ccc(C)cc3)=NC2=O)ccc1O	0	0	0	77[fluorescence artefact?]
COc1ccc(C(C)(C)C)cc1NC(=O)c1c(C)noc1C	0	0	0	0
c1ccc(-c2nnc(CN3CCC4(CC3)OCCO4)o2)cc1	0	0	0	0
O=C(CCN1C(=O)c2ccccc2C1=O)Nn1cnnc1	-	-	0	-
SMILES	PTPN22 inh 2	PTPN22 act	PTK2B oligo ant	Rev-RRE block
CCOc1cc(/C=C2\CCC/C(=C\c3cc(Cl)c(O)c(OCC)c3)C2=O)cc(Cl)c1O	0	0	-3.6	0
O=C1CC(C(F)(F)C(F)(F)C(F)(F)C(F)F)=Nc2ccccc2N1	0	0	0	0
CC(C)C(=O)Nc1cccc(C(=O)OCC(=O)c2ccc(Cl)cc2Cl)c1	0	0	-3.5	0
CC1CCN(Cc2c(C#N)c3ccccc3n2C)CC1	-	-	0	-
Brc1ccc(C2C3=C(Nc4ncnn42)c2ccccc2OC3c2ccncc2)cc1 (configuration not stated)	0	0	-3.8	0
Cc1ccc2oc(C(Cl)(Cl)Cl)cc(=O)c2c1	0	0	0	0
COc1ccc(NCCNc2ccc(OC)cc2)cc1	0	0	0	0
O=C(CCN1C(=O)c2ccccc2C1=O)Oc1ccc2ccccc2c1	75	0	0	0
CCn1c(SCc2nc3sc(C(=O)O)c(C)c3c(=O)[nH]2)nc2ccccc21	0	0	0	60
